Experimental data pooled from the literature.
Protocols differ between the studies behind these lines.
Cell line: A549

Compound	effect on	technique	time	IC50 [µM]
COc1cc(N(C)CCN(C)C)c(NC(=O)C=C(C)C)cc1Nc1nc(N2CCc3sccc3C2)c2sccc2n1	cell growth or viability	MTT		27.9
COc1cc2ncnc(Nc3ccc(F)c(Cl)c3)c2cc1NC(=O)N/N=C/c1cccn1CCN(C)C	cell growth or viability	MTT	72 h	4.3
CCCCC/C=C/C(=O)CCc1ccc(O)c(OC)c1	cell growth or viability	SRB		18.6
COC(=O)/C=C1\S/C(=N\C(=O)c2ccc3ccccc3c2)N(C2CCCCC2)C1=O	cell growth or viability		48 h	13.4
C=C(Cl)C(=O)Nc1cc(Nc2nc(Nc3cnn(C)c3)c3sccc3n2)c(OC)cc1N(C)CCN(C)C	cell growth or viability	MTT		0.441
CC1=C(O)C(=O)C=C2C1=CC=C1[C@@]2(C)CC[C@@]2(C)[C@@H]3C[C@](C)(C(=O)OCCCCCO)CC[C@]3(C)CC[C@]12C	cell growth or viability	MTT	48 h	> 100
COc1ccc(NC(=O)NNC(=O)c2cccc(Nc3nccc(-c4cccnc4)n3)c2)c(OC)c1	cell growth or viability	MTT	24 h	> 40
CN1CCN(CCCn2cccc2/C=N/NC(=O)Nc2cc3c(Nc4ccc(F)c(Cl)c4)ncnc3cc2O[C@H]2CCOC2)CC1	cell growth or viability	MTT	72 h	4.06
COc1cc2c(Nc3ccc(NC(=O)c4ccccc4)cc3)ncnc2cc1OCCCN1CCOCC1	cell growth or viability	MTS	48 h	3.2
COc1c(C)cnc(COc2ccc(NC(=O)Nc3ccc(Cl)c(C(F)(F)F)c3)cc2)c1C	cell growth or viability	MTT	72 h	6.63
C=CC(=O)Nc1cc(Nc2nc(N3CCOCC3)c3sccc3n2)c(OC)cc1N(C)CCN(C)C	cell growth or viability	MTT		> 50
COc1ccc(-c2nn(-c3ccc(S(C)(=O)=O)cc3)cc2C=N/N=c2\[nH]c(-c3ccc([N+](=O)[O-])cc3)cs2)cc1	cell growth or viability	MTT	48 h	4.03
COc1cc2ncnc(Nc3ccc(F)c(Cl)c3)c2cc1NC(=O)N/N=C/c1cccn1CCN1CCOCC1	cell growth or viability	MTT	72 h	0.58
O=C1Nc2ccc(Br)cc2/C1=N/NC(=O)c1cc2ccccc2[nH]1	cell growth or viability			16
Brc1ccc(Nc2nc(N/N=C\c3c[nH]c4ccccc34)nc(Nc3ccccc3)n2)cc1	cell growth or viability	SRB	72 h	11.6
CCNC(=S)NC(=O)c1ccc2ccccc2c1	cell growth or viability		48 h	5.01
CS(=O)(=O)c1ccc(-n2cc(C=N/N=c3\[nH]c(-c4ccc(Br)cc4)cs3)c(-c3ccc([N+](=O)[O-])cc3)n2)cc1	cell growth or viability	MTT	48 h	28.4
COc1ccccc1/C=C/CNCC(O)COc1ccc(C2CCCCC2)cc1 (centres unmarked)	cell growth or viability	CCK-8	72 h	11.2
CC(=O)O[C@H]1C(=O)[C@@]2(C)[C@H]([C@H](OC(=O)c3ccccc3)[C@]3(O)C[C@H](OC(=O)[C@H](O)[C@@H](NC(=O)c4ccccc4)c4ccccc4)C(C)=C1C3(C)C)[C@]1(OC(C)=O)CO[C@@H]1C[C@@H]2O	cell growth or viability	SRB		0.03
COc1c(C)c(OC)c2c(c1C)OC(c1ccccc1)CC2=O (centres unmarked)	cell growth or viability	SRB	72 h	> 50
CCCc1ccc(OCC(O)CNC/C=C/c2ccccc2OC)cc1 (centres unmarked)	cell growth or viability	CCK-8	72 h	31.6

Compound	effect on	technique	time	IC50 [µM]
COc1cc(C=C(C(=O)/C=C/c2ccc(OC)c(OC)c2)C(=O)/C=C/c2ccc(OC)c(OC)c2)ccc1O	colony formation		9 days	< 0.2
COc1ccnc(COc2ccc(NC(=O)Nc3ccc(F)cc3)cc2)c1OC	cell growth or viability	MTT	72 h	23.3
COc1ccccc1/C=C/CNCC(O)COc1ccc2[nH]c3ccccc3c2c1 (centres unmarked)	cell growth or viability	CCK-8	72 h	9.1
O=C(N/N=C/c1cccn1CCN1CCCCC1)Nc1cc2c(Nc3ccc(F)c(Cl)c3)ncnc2cc1O[C@H]1CCOC1	cell growth or viability	MTT	72 h	3.58
Oc1ncnc2cc(Nc3nc(-c4ccccc4)cs3)ccc12	cell growth or viability	MTT		24.7
COc1cc2ncnc(Nc3ccc(F)c(Cl)c3)c2cc1NC(=O)N/N=C/c1cccn1CCN1CCCC1	cell growth or viability	MTT	72 h	0.35
Cc1cc(=O)[nH]n1C(=O)c1ccc(-n2c(C)ccc2C)cc1	cell growth or viability	MTT	72 h	208
C=CC(=O)Nc1cccc(Nc2nc(Nc3ccc(OCCOC)cc3)ncc2F)c1	cell growth or viability			4.96
Cc1ccc(C)n1-c1ccc(-c2nnco2)cc1	cell growth or viability	MTT	72 h	226
Cc1ccc(-c2ccc(O)cc2)c(C(=C2C=CC(=O)C=C2)c2ccc(O)cc2)c1C#Cc1ccc(O)cc1	cell growth or viability	MTT	48 h	17.6
Cn1c(=O)c2c(ncn2Cc2nnc(SCC(=O)Nc3ccccc3)n2-c2ccccc2)n(C)c1=O	cell growth or viability	MTT		143
COCCCOc1ccnc(COc2ccc(NC(=O)Nc3cc(F)cc(F)c3)cc2)c1C	cell growth or viability	MTT	72 h	44.8
COc1ccccc1/C=C/CNCC(O)COc1ccc2ncccc2c1 (centres unmarked)	cell growth or viability	CCK-8	72 h	44.3
CCOc1ccc(/C=C2\SC(=S)N(CC(=O)Nc3ccccc3)C2=O)cc1	cell growth or viability	MTT		10.3
COc1ccc(C(=O)O[C@@H]2CN3Cc4c(cc5c(c4OC)OCO5)[C@@]24C=C[C@H](OC)C[C@@H]34)cc1OC	cell growth or viability	WST-1		2.6
CC1=C(O)C(=O)C=C2C1=CC=C1[C@@]2(C)CC[C@@]2(C)[C@@H]3C[C@](C)(C(=O)OCCCN4C(=O)C5C=CC=CC5C4=O)CC[C@]3(C)CC[C@]12C (some centres unmarked)	cell growth or viability	MTT	48 h	3.65
O=C(Nc1nnc(-c2cc3ccccc3[nH]2)s1)c1cc2c([nH]c3ccccc32)c(-c2ccc(Cl)cc2)n1	cell growth or viability	MTT	72 h	3.33
CCC(=O)Nc1cc(Nc2nc(N3CCc4sccc4C3)c3cccnc3n2)c(OC)cc1N(C)C	cell growth or viability	MTT		> 50
COc1ccc(NC(=O)Nc2ccc(OCc3ncc(C)c(OC)c3C)cc2)cc1	cell growth or viability	MTT	72 h	12.9
CCCCNC(=O)NNC(=O)c1cccc(Nc2nccc(-c3ccncc3)n2)c1	cell growth or viability	MTT	24 h	30.6
